# Experimental data gathered from unrelated publications.
# Compare with care: the assays were run in different laboratories.
# Target: Tyrosine-protein kinase TXK (TXK, Homo sapiens, UniProt P42681)
# One construct used (P42681 1-527): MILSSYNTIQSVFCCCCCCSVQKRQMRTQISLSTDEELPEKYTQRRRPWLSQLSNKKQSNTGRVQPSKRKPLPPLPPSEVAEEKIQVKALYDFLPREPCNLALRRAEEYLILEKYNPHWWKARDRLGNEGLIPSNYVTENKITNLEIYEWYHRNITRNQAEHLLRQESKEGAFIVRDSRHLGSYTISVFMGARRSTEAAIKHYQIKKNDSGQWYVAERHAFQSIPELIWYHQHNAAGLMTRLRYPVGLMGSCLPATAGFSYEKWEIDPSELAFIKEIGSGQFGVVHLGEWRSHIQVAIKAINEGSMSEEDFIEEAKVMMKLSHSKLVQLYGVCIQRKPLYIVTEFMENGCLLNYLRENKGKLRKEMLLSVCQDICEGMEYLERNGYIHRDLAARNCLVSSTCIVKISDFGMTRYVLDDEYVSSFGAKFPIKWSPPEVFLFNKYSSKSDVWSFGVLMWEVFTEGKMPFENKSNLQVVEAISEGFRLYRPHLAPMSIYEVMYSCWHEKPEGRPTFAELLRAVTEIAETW
Compound,effect on,mode,method,tested at,endpoint,value
COc1cc(Nc2ncc(F)c(Nc3ccc4c(n3)NC(=O)C(C)(C)O4)n2)cc(OC)c1OC,binding,,,10 µM,inhibition,90%
Nc1ncc(-c2nc(N3CCOCC3)nc(N3CCOCC3)n2)c(C(F)F)n1,binding,,competition with immobilised ligand,10 µM,remaining binding,56%
Cc1nn(C)cc1-c1nc2c(N3CCN(Cc4ccc(Cl)cc4)CC3)c(Cl)cnc2[nH]1,binding,,competition with immobilised ligand,1 µM,remaining binding,100%
N#CC1(c2ccccn2)CCN(Cc2cc(C(=O)O)c(=O)n3ccccc23)CC1,binding,,competition with immobilised ligand,1 µM,remaining binding,100%
CC(C)(C)c1cc(C=C(C#N)C#N)cc(Br)c1O,enzyme activity,inhibitor,,0.5 µM,remaining activity,108%
Cn1cncc1[C@](O)(COc1ccc(C#N)cc1-c1ccc(OC(F)(F)F)cc1)c1ccc(C#N)cc1,binding,,competition with immobilised ligand,1 µM,remaining binding,87%
COc1ncccc1-c1cnn2ccc(N3CCN(C(=O)OC(C)C)CC3)nc12,binding,,competition with immobilised ligand,1 µM,remaining binding,74%
O=c1[nH]c2ccccc2n1C1CCN(Cc2ccc(-c3[nH]c4cc5ncnc5cc4nc3-c3ccccc3)cc2)CC1,enzyme activity,,,0.5 µM,remaining activity,104%
